# Assay results collected from several papers.
# Each line is one published result; the experiments were not run side by side.
# SIRT3: NAD-dependent protein deacetylase sirtuin-3, mitochondrial (SIRT3, Homo sapiens, UniProt Q9NTG7)
# PTGS1: Prostaglandin G/H synthase 1 (PTGS1, Ovis aries, UniProt P05979)
Structure (SMILES),target,test,setting,inhibition
CCCCCC1CCc2cc(Cl)cc(Br)c2O1 (stereo not shown),SIRT3,"enzyme activity, inhibitor, fluorescence",200 µM,1.2%
CCCCCCCCCCCCNC(=S)NCCCC[C@H](NC(=O)OCc1ccccc1)C(=O)N[C@@H](Cc1c[nH]c2ccccc12)C(=O)N[C@@H](CCC(=O)O)C(N)=O,SIRT3,"enzyme activity, inhibitor",10 µM,21%
CCN(CC)c1ccc(C2=NNC(=O)CC2C)cc1[N+](=O)[O-] (stereo not shown),"cGMP-inhibited 3',5'-cyclic phosphodiesterase 3B (PDE3B, Homo sapiens, UniProt Q13370)","enzyme activity, inhibitor",0.1 µM,97%
O=c1c(O)c(-c2ccc(O)cc2)oc2cc(O)cc(O)c12,PTGS1,"enzyme activity, inhibitor, absorbance",50 µM,61.4%
NC(=O)CCNC(=S)NCCCC[C@H](NS(=O)(=O)c1cccc(F)c1)C(=O)N[C@@H](Cc1c[nH]c2ccccc12)C(=O)NC1CCC1,SIRT3,"enzyme activity, inhibitor",10 µM,30%
Cc1ncc([N+](=O)[O-])n1C(=NO)c1ccccc1C(F)(F)F,"Fas-activated serine/threonine kinase (Homo sapiens, UniProt Q14296)","enzyme activity, inhibitor",10 µM,7.77%
CC(=S)NCCCC[C@H](NC(=O)OCc1ccccc1)C(=O)N[C@@H](Cc1c[nH]c2ccccc12)C(=O)N[C@@H](CCC(=O)O)C(N)=O,SIRT3,"enzyme activity, inhibitor",10 µM,9%
CCCCCC1CC(=O)c2cc(C)cc(C)c2O1 (stereo not shown),SIRT3,"enzyme activity, inhibitor, fluorescence",200 µM,2.4%
CC(=S)NCCCC[C@H](NC(=O)OCc1ccccc1)C(=O)N[C@@H](Cc1c[nH]c2ccccc12)C(=O)N[C@@H](CC(N)=O)C(N)=O,SIRT3,"enzyme activity, inhibitor",10 µM,14%
O=c1cc(-c2ccccc2)oc2c(Br)cc(Cl)cc12,SIRT3,"enzyme activity, inhibitor, fluorescence",200 µM,12%
CCCCCCCCCCCCNC(=S)NCCCC[C@H](NC(=O)OCc1ccccc1)C(=O)N[C@@H](C)C(=O)N[C@@H](CCCNC(=N)N)C(N)=O,SIRT3,"enzyme activity, inhibitor",1 µM,20%
CCCCCC1CC(O)c2cc(Cl)cc(Br)c2O1 (stereo not shown),SIRT3,"enzyme activity, inhibitor, fluorescence",200 µM,3.6%
COc1cc(NC(C)=O)c(Cl)cc1C(=O)Nc1nccs1,"Type-2 angiotensin II receptor (AGTR2, Homo sapiens, UniProt P50052)",cell-free assay,10 µM,2.7%
CN(C)C1CCN(CC#Cc2nn(C3CCCC3)c3nc(NCc4ccccc4)ncc23)C1 (stereo not shown),"Serine/threonine-protein kinase Nek2 (NEK2, Homo sapiens, UniProt P51955)","enzyme activity, inhibitor, FRET",0.1 µM,2%
CCCCCC1CC(=O)c2cc(OC)ccc2O1 (stereo not shown),SIRT3,"enzyme activity, inhibitor, fluorescence",200 µM,9.5%
Oc1cccc(Nc2nc(-c3ccc(F)cc3F)cs2)c1,"Gamma-aminobutyric acid receptor subunit alpha-1 (GABRA1, Homo sapiens, UniProt P14867)",cell-free assay,10 µM,-27.3%
CC(=S)NCCCC[C@H](NC(=O)OCc1ccccc1)C(=O)N[C@@H](Cc1c[nH]c2ccccc12)C(=O)N[C@@H](CCCCN)C(N)=O,SIRT3,"enzyme activity, inhibitor",10 µM,59%
C[C@@H]1O[C@@H](O[C@H]2[C@H](Oc3c(-c4ccc(O)cc4)oc4cc(O)cc(O)c4c3=O)O[C@H](CO[C@@H]3O[C@H](CO)[C@@H](O)[C@H](O)[C@H]3O)[C@@H](O)[C@@H]2O)[C@H](O)[C@H](O)[C@H]1O,PTGS1,"enzyme activity, inhibitor, absorbance",50 µM,76.2%
O=C(NC1CCC1)[C@H](Cc1c[nH]c2ccccc12)NC(=O)[C@H](CCCCNC(=S)NCCn1nn[nH]c1=O)NS(=O)(=O)c1cccc(F)c1,SIRT3,"enzyme activity, inhibitor",100 µM,10%
